Measured values published in ChEMBL document CHEMBL2417504, “A fundamental relationship between hydrophobic properties and biological activity for the duocarmycin class of DNA-alkylating antitumor drugs: hydrophobic-binding-driven bonding” (J Med Chem, 2013).
Values after ≈ are worked out from the molar mass of the structure shown.

Key:
L1210 = assay: Cytotoxicity against mouse L1210 cells after 72 hrs by phosphatase assay; assay type: functional, cell-based; conditions: L1210, 72 h
Summary of the method: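 L1210 mouse lymphocytic leukemia cells seeded at 30,000 cells/mL in DMEM + 10% FBS, 100 μL/well, 24 h at 37 °C, 5% CO2; DMSO serial 10-fold dilutions added, six concentrations over 0–100 nM or 0–1000 nM, duplicate, 72 h.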

[1] = Displacement of ethidium bromide from hairpin 5'AAAAA duplex DNA sequence (unknown origin) at 10 equivalent compound dose after 5 mins by FID assay
[2] = Induction of w794 DNA alkylation (unknown origin) after 2 hrs by densitometric analysis relative to duocarmycin SA
Summary of the method: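 Loss of full-length labeled DNA quantified by densitometry of remaining non-alkylated DNA. Relative alkylation efficiency corrected for the 10-fold differences in compound concentrations used.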

[3] = Solubility of the compound in water after 40 hrs; assay type: physicochemical; conditions: for solubility at 40 h: water; for solubility: buffer, 40 h
[4] = Displacement of ethidium bromide from hairpin 5'AAAAA duplex DNA sequence (unknown origin) at 2 equivalent compound dose after 5 mins by FID assay

**Q.** With `COCCOc1cc2cc(C(=O)N3C[C@@H](CCl)c4c3cc(O)c3[nH]c(C(=O)OC)cc43)[nH]c2c(OCCOC)c1OCCOC` as the compound, how does the IC50 (L1210) read?
**A.** 0.037 nM

**Q.** And the inhibition [1]?
**A.** 50%

**Q.** What about the fold change (FC) [2] of the same compound?
**A.** 0.9

**Q.** And the solubility at 40 h [3]?
**A.** 740 µg/mL (≈ 1150 µM)

**Q.** What about the inhibition [4] of the same compound?
**A.** 10%

**Q.** For `COCCOCCOCCOc1cc2cc(C(=O)N3C[C@@H](CCl)c4c3cc(O)c3[nH]c(C(=O)OC)cc43)[nH]c2c(OCCOCCOCCOC)c1OCCOCCOCCOC`, which IC50 (L1210) is on record?
**A.** 3.5 nM

**Q.** And the fold change (FC) [2]?
**A.** 0.009

**Q.** And the solubility [3]?
**A.** 80000 µg/mL (≈ 87900 µM)

**Q.** What does the source list for `COC(=O)c1cc2c3c(cc(O)c2[nH]1)N(C(=O)c1cc2cc(OC)c(OC)c(OC)c2[nH]1)C[C@H]3CCl`?
**A.** IC50 (L1210): 0.008 nM; inhibition [1]: 97%; fold change (FC) [2]: 1; solubility at 40 h [3]: 460 µg/mL (≈ 895 µM); inhibition [4]: 53%

**Q.** Which IC50 (L1210) does the source give for `COCCOCCOc1cc2cc(C(=O)N3C[C@@H](CCl)c4c3cc(O)c3[nH]c(C(=O)OC)cc43)[nH]c2c(OCCOCCOC)c1OCCOCCOC` here?
**A.** 0.26 nM

**Q.** And the inhibition [1]?
**A.** 27%

**Q.** And the fold change (FC) [2]?
**A.** 0.08

**Q.** What about the solubility at 40 h [3] of the same compound?
**A.** 2000 µg/mL (≈ 2570 µM)

**Q.** And the inhibition [4]?
**A.** 0%

**Q.** With `COCCOc1c(OC)cc2cc(C(=O)N3C[C@@H](CCl)c4c3cc(O)c3[nH]c(C(=O)OC)cc43)[nH]c2c1OC` as the compound, how does the IC50 (L1210) read?
**A.** 0.018 nM

**Q.** Which IC50 (L1210) does the source give for `COCCOCCOc1c(OC)cc2cc(C(=O)N3C[C@@H](CCl)c4c3cc(O)c3[nH]c(C(=O)OC)cc43)[nH]c2c1OC` here?
**A.** 0.035 nM

**Q.** For `COCCOCCOCCOCCOc1c(OC)cc2cc(C(=O)N3C[C@@H](CCl)c4c3cc(O)c3[nH]c(C(=O)OC)cc43)[nH]c2c1OC`, which IC50 (L1210) is on record?
**A.** 0.11 nM

**Q.** Which IC50 (L1210) does the source give for `COCCOCCOCCOCCOc1cc2cc(C(=O)N3C[C@@H](CCl)c4c3cc(O)c3[nH]c(C(=O)OC)cc43)[nH]c2c(OCCOCCOCCOCCOC)c1OCCOCCOCCOCCOC` here?
**A.** 35 nM

**Q.** And the fold change (FC) [2]?
**A.** 0.001

**Q.** And the solubility [3]?
**A.** > 19000 µg/mL

**Q.** With `COCCOCCOCCOc1c(OC)cc2cc(C(=O)N3C[C@@H](CCl)c4c3cc(O)c3[nH]c(C(=O)OC)cc43)[nH]c2c1OC` as the compound, how does the IC50 (L1210) read?
**A.** 0.07 nM

**Q.** Which IC50 (L1210) does the source give for `COCCOCCOCCOCCOCCOc1c(OC)cc2cc(C(=O)N3C[C@@H](CCl)c4c3cc(O)c3[nH]c(C(=O)OC)cc43)[nH]c2c1OC` here?
**A.** 0.25 nM

**Q.** What does the source list for `COCCOCCOCCOCCOCCOc1cc2cc(C(=O)N3C[C@@H](CCl)c4c3cc(O)c3[nH]c(C(=O)OC)cc43)[nH]c2c(OCCOCCOCCOCCOCCOC)c1OCCOCCOCCOCCOCCOC`?
**A.** IC50 (L1210): 370 nM; fold change (FC) [2]: 0.0002; solubility [3]: > 12000 µg/mL
